Data reported in ChEMBL document CHEMBL4706530, “Synthesis, inhibitory activity and in silico docking of dual COX/5-LOX inhibitors with quinone and resorcinol core” (Eur J Med Chem, 2020).

target: T1, Polyunsaturated fatty acid 5-lipoxygenase (Homo sapiens, UniProt P09917); assay: Inhibition of human recombinant 5-LOX assessed as reduction in LTB4 level using 800 uM arachidonic acid as substrate preincubated with enzyme for 10 mins followed by substrate addition and measured after 10 mins by ELISA; conditions: not given
T1 sequence (P09917 whole entry): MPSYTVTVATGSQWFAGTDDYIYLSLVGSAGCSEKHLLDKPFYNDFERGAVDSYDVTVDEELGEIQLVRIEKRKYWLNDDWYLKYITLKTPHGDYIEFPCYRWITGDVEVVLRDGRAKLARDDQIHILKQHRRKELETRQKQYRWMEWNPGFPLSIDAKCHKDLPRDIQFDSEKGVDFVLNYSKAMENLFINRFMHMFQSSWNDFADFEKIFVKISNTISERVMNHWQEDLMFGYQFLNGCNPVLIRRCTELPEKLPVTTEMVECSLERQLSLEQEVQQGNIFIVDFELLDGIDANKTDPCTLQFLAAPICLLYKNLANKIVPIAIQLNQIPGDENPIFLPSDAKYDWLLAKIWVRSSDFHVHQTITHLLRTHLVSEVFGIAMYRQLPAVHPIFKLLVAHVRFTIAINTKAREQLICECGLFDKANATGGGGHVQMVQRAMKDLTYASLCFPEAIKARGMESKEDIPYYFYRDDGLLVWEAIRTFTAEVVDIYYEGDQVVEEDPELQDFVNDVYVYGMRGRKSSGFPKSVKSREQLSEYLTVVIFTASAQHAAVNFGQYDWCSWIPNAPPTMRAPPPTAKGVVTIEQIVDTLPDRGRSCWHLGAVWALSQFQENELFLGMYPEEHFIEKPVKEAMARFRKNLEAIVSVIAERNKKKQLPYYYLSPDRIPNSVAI
In short: (§1)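 Human recombinant 5-LOX, 1 unit per reaction, in PBS pH 7.4 containing 1 mM Na2EDTA and 200 µM ATP. Compound in DMSO (DMSO blank) held 10 min at 4°C. CaCl2 added, reaction started with arachidonic acid (800 µM solution) for 10 min at 37°C. Formic acid stop, 1:15 dilution, LTB4 measured by ELISA as % inhibition versus blank. At least three experiments in at least duplicate.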

SMILES | IC50
COC1=CC(=O)C=C(Br)C1OC(C)=O (configuration not stated) | 0.17 µM
COC1=CC(=O)C=C(Br)C1=O | 1.67 µM

Next, values leading:

IC50 | SMILES
1.14 µM | COc1cc(O)cc(Br)c1O
1.01 µM | CCCCCC1=CC(=O)C=C(OC)C1=N
1.37 µM | CCCCCC1=CC(=O)C=C(OC)C1=O [Primin]

system: not listed separately; assay: Antioxidant activity assessed as radical scavenging activity measured after 30 mins by DPPH assay; assay type: functional; conditions: not given
In short: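 Test compounds in methanol, two-fold serial dilution to final 3.125–400 µM, incubated 30 min with DPPH in methanol (stated final […]) at room temperature in the dark. Absorbance read at 517 nm. Trolox and L-ascorbic acid served as positive references. Activity expressed as EC50.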

EC50 | SMILES
31.1 µM | O=C1O[C@H]([C@@H](O)CO)C(O)=C1O [ASCORBIC ACID]
32.5 µM | Cc1c(C)c2c(c(C)c1O)CCC(C)(C(=O)O)O2 (configuration not stated) [TROLOX]
45.6 µM | COC1=CC(=O)C=C(Br)C1OC(C)=O (configuration not stated)

system: not listed separately; assay: Selectivity index, ratio of IC50 for ovine COX-1 to IC50 for human recombinant COX-2; conditions: not given

SMILES | Ratio IC50
COC1=CC(=O)C=C(Br)C1=O | 3.47
CCCCCc1cc(O)cc(O)c1 [WHILE OLIVETOL] | 0.79

The remaining lines, values ahead:

Ratio IC50 | SMILES
0.87 | CCCCCCCCCCCCCc1cc(O)cc(O)c1
1.27 | COc1cc(O)cc(Br)c1O
2.71 | CCCCCC1=CC(=O)C=C(OC)C1=N
2.38 | CCCCCCCCCCCCCCCc1cc(O)cc(O)c1 [CARDOL]
9.96 | CCCCCC1=CC(=O)C=C(OC)C1=O [Primin]

target: T2, Prostaglandin G/H synthase 1 (Ovis aries) (UniProt P05979); assay: Inhibition of ovine COX-1 assessed as reduction in PGE2 level using 10 uM arachidonic acid as substrate at 20 uM preincubated with enzyme for 5 mins followed by substrate addition and measured after 20 mins by ELISA relative to control; conditions: time 25.0 min
T2 sequence (whole entry): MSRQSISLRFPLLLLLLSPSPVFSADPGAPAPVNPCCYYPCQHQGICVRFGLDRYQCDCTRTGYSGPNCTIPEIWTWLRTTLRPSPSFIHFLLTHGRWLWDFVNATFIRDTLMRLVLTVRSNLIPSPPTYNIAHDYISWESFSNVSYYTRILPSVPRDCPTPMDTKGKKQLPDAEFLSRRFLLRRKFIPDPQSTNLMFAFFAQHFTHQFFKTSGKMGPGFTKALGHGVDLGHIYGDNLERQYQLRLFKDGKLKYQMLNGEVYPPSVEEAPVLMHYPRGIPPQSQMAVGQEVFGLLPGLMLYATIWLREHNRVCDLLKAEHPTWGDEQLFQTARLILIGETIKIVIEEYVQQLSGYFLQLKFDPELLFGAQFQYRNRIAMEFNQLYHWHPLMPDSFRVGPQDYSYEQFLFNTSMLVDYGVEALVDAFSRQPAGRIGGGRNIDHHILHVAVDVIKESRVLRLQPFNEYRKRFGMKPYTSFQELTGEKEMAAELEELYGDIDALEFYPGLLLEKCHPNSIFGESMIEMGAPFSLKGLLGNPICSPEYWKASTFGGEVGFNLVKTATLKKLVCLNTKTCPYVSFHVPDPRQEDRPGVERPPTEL
In short: (§2)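 Enzyme in 100 mM Tris pH 8.0 with 5 µM porcine hematin, 18 mM L-epinephrine and 50 µM Na2EDTA. Compound in DMSO (DMSO blank) 5 min at room temperature. Arachidonic acid (10 µM) added, 20 min at 37°C. Stopped with 10% formic acid, diluted 1:15, PGE2 measured by ELISA at 405 nm as % inhibition versus blank. At least three experiments in at least duplicate. Non-active below 50% inhibition at 20 µM.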

inhibition | SMILES
< 50% | CCCCCc1cc(O)cc(OC)c1
< 50% | COC1=CC(=O)C=C(Br)C1OC(C)=O (configuration not stated)

target: T3, Prostaglandin G/H synthase 2 (Homo sapiens, UniProt P35354); assay: Inhibition of human recombinant COX-2 assessed as reduction in PGE2 level using 10 uM arachidonic acid as substrate preincubated with enzyme for 5 mins followed by substrate addition and measured after 20 mins by ELISA; conditions: not given
T3 sequence (P35354 whole entry): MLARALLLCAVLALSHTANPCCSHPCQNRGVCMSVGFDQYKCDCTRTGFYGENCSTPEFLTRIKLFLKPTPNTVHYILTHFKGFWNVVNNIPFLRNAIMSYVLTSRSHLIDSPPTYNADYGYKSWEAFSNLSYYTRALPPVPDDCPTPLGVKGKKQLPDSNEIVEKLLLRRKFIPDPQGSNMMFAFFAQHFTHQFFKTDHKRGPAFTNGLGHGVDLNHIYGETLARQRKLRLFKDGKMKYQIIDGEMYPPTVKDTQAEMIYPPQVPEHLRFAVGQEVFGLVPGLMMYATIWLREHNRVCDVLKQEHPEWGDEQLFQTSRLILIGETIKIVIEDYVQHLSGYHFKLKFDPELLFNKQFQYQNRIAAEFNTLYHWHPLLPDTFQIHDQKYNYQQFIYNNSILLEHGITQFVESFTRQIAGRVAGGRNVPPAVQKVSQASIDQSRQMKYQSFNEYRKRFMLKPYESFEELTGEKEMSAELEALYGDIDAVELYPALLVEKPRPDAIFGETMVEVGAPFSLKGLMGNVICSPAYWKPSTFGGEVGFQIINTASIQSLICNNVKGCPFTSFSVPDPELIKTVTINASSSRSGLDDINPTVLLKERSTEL

SMILES | IC50
COC1=CC(=O)C=C(Br)C1=O | 4.48 µM
CCCCCc1cc(O)cc(O)c1 [WHILE OLIVETOL] | 17.3 µM

Now from value to molecule:

IC50 | SMILES
15.9 µM | CCCCCc1cc(O)cc(OC)c1
2.74 µM | CCCCCCCCCCCCCc1cc(O)cc(O)c1
4.81 µM | COc1cc(O)cc(Br)c1O
5.82 µM | CCCCCC1=CC(=O)C=C(OC)C1=N
2.36 µM | CCCCCCCCCCCCCCCc1cc(O)cc(O)c1 [CARDOL]
1.9 µM | CCCCCC1=CC(=O)C=C(OC)C1=O [Primin]

target: T4, Prostaglandin G/H synthase 2 (Homo sapiens) (UniProt P35354); assay: Inhibition of human recombinant COX-2 assessed as reduction in PGE2 level using 10 uM arachidonic acid as substrate at 20 uM preincubated with enzyme for 5 mins followed by substrate addition and measured after 20 mins by ELISA relative to control; conditions: time 25.0 min; in short: as §2
T4 sequence (whole entry): T3 sequence (P35354 whole entry)

inhibition | SMILES
< 50% | COC1=CC(=O)C=C(Br)C1OC(C)=O (configuration not stated)

target: T5, Polyunsaturated fatty acid 5-lipoxygenase (Homo sapiens) (UniProt P09917); assay: Inhibition of human recombinant 5-LOX assessed as reduction in LTB4 level using 800 uM arachidonic acid as substrate at 5 uM preincubated with enzyme for 10 mins followed by substrate addition and measured after 10 mins by ELISA relative to control; conditions: time 20.0 min
T5 sequence (whole entry): T1 sequence (P09917 whole entry)
In short: as §1, with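 “duplicate. Non-active cutoff below 50% inhibition at 5 µM.” for “duplicate.”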

inhibition | SMILES
< 50% | CCCCCc1cc(O)cc(OC)c1
< 50% | CCCCCCCCCCCCCc1cc(O)cc(O)c1
< 50% | CCCCCCCCCCCCCCCc1cc(O)cc(O)c1 [CARDOL]

SMILES | inhibition
CCCCCc1cc(O)cc(O)c1 [WHILE OLIVETOL] | < 50%

target: T6, Prostaglandin G/H synthase 1 (Ovis aries, UniProt P05979); assay: Inhibition of ovine COX-1 assessed as reduction in PGE2 level using 10 uM arachidonic acid as substrate preincubated with enzyme for 5 mins followed by substrate addition and measured after 20 mins by ELISA; conditions: not given; in short: as §2
T6 sequence (P05979 whole entry): T2 sequence (whole entry)

SMILES | IC50
COC1=CC(=O)C=C(Br)C1=O | 15.6 µM
CCCCCc1cc(O)cc(O)c1 [WHILE OLIVETOL] | 13.6 µM

Now from value to molecule:

IC50 | SMILES
2.38 µM | CCCCCCCCCCCCCc1cc(O)cc(O)c1
6.11 µM | COc1cc(O)cc(Br)c1O
15.8 µM | CCCCCC1=CC(=O)C=C(OC)C1=N
5.61 µM | CCCCCCCCCCCCCCCc1cc(O)cc(O)c1 [CARDOL]
18.9 µM | CCCCCC1=CC(=O)C=C(OC)C1=O [Primin]
